Measured values from different studies.
Lines come from different studies, so protocols differ.
Cell line: NCI-H1975
Effect on: cell growth or viability

CC(C)(C)[C@H](N)C(=O)Nc1ccccc1/N=c1\cc(-c2ccc3c(c2)OCCO3)oc2cc(F)ccc12 — inhibition (CCK-8; 1 µM): -7.44%
CCCCC(=O)Nc1ccc(-c2ccc3ncn(CC4CCC4)c(=O)c3c2)cn1 — IC50 (CCK-8; 72 h): 1.4 µM
COc1cccc(NC(=O)Nc2nc3cc(-c4ccc5ncn(CCN(C)C)c(=O)c5c4)ccc3s2)c1 — IC50 (MTT; 72 h): > 20 µM
C#Cc1cccc(Nc2ncnc3cc(OCCOC)c(OCCOC)cc23)c1 — IC50 (MTT; 72 h): 5.72 µM
N[C@@H](CO)C(=O)Nc1ccccc1/N=c1\cc(-c2ccc3c(c2)OCO3)oc2ccccc12 — inhibition (CCK-8; 1 µM): -1.95%
CCCn1cnc2ccc(-c3ccc(NC(=O)c4ccccc4)nc3)cc2c1=O — IC50 (CCK-8; 72 h): 0.095 µM
Cc1ccc(NC(=O)Nc2nc3cc(-c4ccc5ncn(Cc6ccccc6)c(=O)c5c4)ccc3s2)cc1 — IC50 (MTT; 72 h): > 20 µM
COc1ccc2/c(=N/c3ccccc3NC(=O)[C@H](C)N)cc(-c3ccc4c(c3)OCCO4)oc2c1 — inhibition (CCK-8; 1 µM): 5.17%
COc1ccc(NC(=O)Nc2nc3cc(-c4ccc5ncn(CCN(C)C)c(=O)c5c4)ccc3s2)cc1 — IC50 (MTT; 72 h): > 20 µM
CCCn1cnc2ccc(-c3ccc(NC(=O)CC4CC4)nc3)cc2c1=O — IC50 (CCK-8; 72 h): 3.48 µM
